Measured values reported in PubChem BioAssay AID463141 (The Scripps Research Institute Molecular Screening Center, 2010).
Out of some 330,000 compounds screened, about 350 (0.11%) were called active.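 The calls were made as follows: active = activation above the mean of all tested compounds plus 3 SD (cut at about 21% in these data); inactive = the rest.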 Shown is part of a subset that was picked to be rich in actives.

Target: Caspase-3 (Homo sapiens) (UniProt P42574)
Assay: procaspase-3 enzyme activation – biochemical, absorbance, PC-3 D3A mutant, single concentration, primary screen (AID 463141);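 also: 0% = DMSO alone and 100% = DMSO wells spiked with extra 5 µM PC-3 D3A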
Settings: recombinant procaspase-3 D3A, Ac-DEVD-pNA absorbance 405 nm; at 8.5 µM; stronger effect = higher value
Outline: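 Assay system: Autoprocessing-dead procaspase-3 D3A mutant enzyme; also added: Ac-DEVD-pNA; doses: one concentration, 8.5 µM nominal, 0.8% DMSO; times: 1 h compound preincubation, 2 h substrate hydrolysis at 25 °C; technique: 405 nm absorbance of p-nitroaniline, reads at 0 and 120 min; measure: % activation between DMSO and enzyme-spiked controls; repeats: single replicate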

Chain of Caspase-3 (Homo sapiens) (P42574 whole entry D9A/D28A/D175A): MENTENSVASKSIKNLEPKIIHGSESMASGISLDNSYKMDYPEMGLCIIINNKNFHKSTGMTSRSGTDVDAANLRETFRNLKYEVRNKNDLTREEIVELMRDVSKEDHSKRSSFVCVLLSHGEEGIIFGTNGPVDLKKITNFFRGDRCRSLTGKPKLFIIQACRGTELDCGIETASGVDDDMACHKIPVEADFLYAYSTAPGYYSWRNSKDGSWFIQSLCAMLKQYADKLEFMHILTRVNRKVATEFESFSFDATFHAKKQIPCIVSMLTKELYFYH

SMILES	activation
COc1ccc(CN2CCC(c3nc4ccc(Cl)cc4[nH]3)CC2)cc1	-3.22% (inactive)
CCc1ccc2oc(-c3ccc(N)cc3)nc2c1	5.03% (inactive)
COCCCNC(=S)N(Cc1ccccc1)Cc1ccc(F)cc1	-1.61% (inactive)
Cc1ccc(C(=O)CN2C(=O)NC3(CCc4ccccc43)C2=O)c(C)c1 (configuration not stated)	6% (inactive)
CCOc1ccc2c(c1)cc(CN(C(=O)CC)C1CCCCC1)c1nnnn12	0.4% (inactive)
c1cnc(N2CCN(c3ccc4ccccc4n3)CC2)nc1	2.75% (inactive)
CCCNC(=O)CN(Cc1ccccc1F)S(=O)(=O)c1ccc(C)cc1	4.46% (inactive)
c1ccc2cc(CCCc3cc4ccccc4cn3)ncc2c1	-5.39% (inactive)
Cc1ccc(C)c(NC(=O)COC(=O)c2nn(C)c(=O)c3ccccc23)c1	14.6% (inactive)
COc1ccccc1N1CCN(C(=O)c2ccc(NC3=NC4CS(=O)(=O)CC4S3)cc2)CC1 (configuration not stated)	-12% (inactive)
COC(=O)[C@]1(S(=O)(=O)c2ccccc2)C[C@@H]2ON=C(c3ccc(OC)cc3)[C@@H]2C1	-6.69% (inactive)
CCOc1ccc(S(=O)(=O)NCCSc2ccccc2)cc1	-4.36% (inactive)
Fc1ccc(N2N=C(c3cccs3)CC2c2ccco2)c(F)c1 (configuration not stated)	40% (active)
CC(C)OCCCNC(=O)CN1C(=O)/C(=C/c2ccccc2F)Oc2ccccc21	-1.27% (inactive)
CN(C)c1ccc2c(=O)[nH][nH]c(=O)c2c1	10.1% (inactive)
CC(C)COP(=O)(c1ccc(N(C)C)cc1)C(Nc1ccccc1)c1cccnc1 (configuration not stated)	5.66% (inactive)
CC1=C(C(=O)OC(C)(C)C)C(c2ccc(Br)cc2)NC(=O)N1CCCC(=O)O (configuration not stated)	1.2% (inactive)
Cc1ccc(N(C(=O)C(F)(F)F)C(C(=O)NC2CCCCC2)c2ccncc2)cc1C (configuration not stated)	-2.69% (inactive)
CN1CCCN(C(=O)C2CCCCC2)CC1	5.38% (inactive)

SMILES	activation
NC(=O)C1CC=CCC1C(=O)OCC(Cl)=C(Cl)Cl (configuration not stated)	-0.01% (inactive)
COc1ccc(-c2onc3ccc(C(C)=O)cc23)cc1	103% (active)
N#CC1(NC(=O)COC(=O)CSc2ccc(F)cc2)CCCCC1	-6.99% (inactive)
Cc1ccc(S(=O)(=O)NNC(=S)NC(C)(C)C)cc1	9.08% (inactive)
COc1ccc(CCNC(=O)COC(=O)c2ccc[nH]c2=O)cc1	23.9% (active)
CSc1nsc(SC)c1NC(=O)OC1CCCCC1	-22.8% (inactive)
COC(=O)C(C(=O)Nc1cccc(Cl)c1C)C1CCCC1 (configuration not stated)	1.15% (inactive)
CN(CC(=O)NC1CCN(Cc2ccccc2)CC1)S(=O)(=O)c1ccc(Cl)s1	5.81% (inactive)
CC(=O)N1Cc2ccccc2CC1C(=O)O (configuration not stated)	2.69% (inactive)
O=C(NCCS(=O)(=O)c1ccc(Br)cc1)c1ccccc1Cl	3.23% (inactive)
Cc1cccc(N=Nc2c(O)[nH]c3ccc(F)cc23)c1	12.6% (inactive)
N#Cc1ccc(C2N=C(c3ccccc3)NO2)cc1 (configuration not stated)	-2.62% (inactive)
C[C@H](CO)N1C[C@H](C)[C@@H](CN(C)S(=O)(=O)c2ccc(F)cc2)Oc2ccc(NC(=O)CCC(F)(F)F)cc2C1=O	7.71% (inactive)
COC(=O)CN1C(=O)[C@H]2[C@@H](C3CC3)N3C(=O)CN(Cc4ccc(-c5ccccc5)cc4)C(=O)[C@@]3(Cc3ccccc3)[C@H]2C1=O	15.8% (inactive)
O=C(CSCc1ccccc1Cl)NNC(=O)c1ccccc1	-5.37% (inactive)
Cc1cc(-c2nc(C)c(-c3nnc(SCC(=O)Nc4ccccc4)n3C)s2)no1	-5.75% (inactive)
CCCC(=O)Nc1nc2ccc(NC(=O)c3c(F)c(F)c(OC)c(F)c3F)cc2s1	8.06% (inactive)
COc1cc(C(=O)NC2CCN(Cc3ccccc3)CC2)cc(Cl)c1OC(C)C	4.82% (inactive)
Cc1[nH]n(C(N)=S)c(=O)c1N=Nc1ccc(Cl)cc1Cl	-2.96% (inactive)

SMILES	activation
COc1ccc2c(c1)c(=O)c(C(=O)c1ccc(Cl)cc1)cn2CC(=O)Nc1ccc(F)cc1	2.32% (inactive)
CC1(C)Cc2c(C#N)c(SCc3nc4ccccc4[nH]3)nc(N3CCOCC3)c2CO1	30.9% (active)
CN(CC1CCCO1)S(=O)(=O)c1ccc(C(=O)Nc2ccc(F)cc2)cc1 (configuration not stated)	-2.76% (inactive)
COc1ccc(Nc2ncc(C(=O)N3CCN(c4ccccc4OC)CC3)c3ccccc23)cc1	30.4% (active)
O=C(NC1(C(F)(F)F)N=C2SCCN2C1=O)c1ccco1 (configuration not stated)	1.41% (inactive)
COc1ccccc1N=C(C)C1=C(O)COC1=O	-3.88% (inactive)
O=S(=O)(O)Oc1c[nH]c2ccccc12	4.41% (inactive)
O=C(CC(NC(=O)c1ccccc1)c1ccccc1)Nc1ccc(F)c(F)c1 (configuration not stated)	5.87% (inactive)
CC(C)NC(=S)N1CCN(S(C)(=O)=O)CC1	9.6% (inactive)
COC(=O)c1ccc(CNC(=O)C2CCC(=O)N(Cc3ccccn3)C2)cc1 (configuration not stated)	4.62% (inactive)
COc1ccc(S(=O)(=O)Nc2ccccc2C(=O)N2CCCC2)cc1C	9.9% (inactive)
CCOc1ccc2nc(NCCNC(=O)C(C)(C)C)c(C)cc2c1	-11.1% (inactive)
CCC(C)(C)NC(=O)c1cc([N+](=O)[O-])ccc1N1CCCCC1	-7.67% (inactive)
O=C(CSC1=NS(=O)(=O)c2cc(F)ccc2N1)Nc1ccccc1F	-6.67% (inactive)
Cn1cnc([N+](=O)[O-])c1Sc1n[nH]c(N)n1	6.6% (inactive)
O=C(CCNc1n[nH]c(=O)[nH]c1=O)N/N=C\c1ccc(Br)cc1	-3.48% (inactive)
Cc1nn(C)cc1CNC(=O)Nc1ccc(Cl)cc1	31.2% (active)
CCN(CC)S(=O)(=O)c1ccc(N2CCN(C)CC2)c(NC(=O)Nc2ccccc2F)c1	4.2% (inactive)
O=C(NCC(=O)N(c1ccccc1)C(C(=O)NCC1CCCO1)c1ccccc1)c1cccs1 (configuration not stated)	-3.61% (inactive)
